In the RNAGym collection of RNA variant scans (doi:10.1126/science.aae0568) one finds yeast fitness data, which are given here for 167 variants.

First the molecules themselves.
B1: tRNA (parent)
chain: GUUCCGUUGGCGUAAUGGUAACGCGUCUCCCUCCUAAGGAGAAGACUGCGGGUUCGAGUCCCGUACGGAACG

This sample holds only a part of the variants without activity.

The variants in this data set derive from B1. In words: yeast fitness relative to wild type (ratio to wild type); higher = fitter; tRNA-Arg(CCU), competitive growth, 37 C, YPD. The essentials: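 For this measurement, the tRNA-Arg(CCU) gene was varied by chemical synthesis at a 3% per-site mutation rate across 69 sites, and each variant was placed at the native genomic locus in Saccharomyces cerevisiae. The pooled strains went through a 24-hour competition in YPD at 37°C in six parallel replicates, with amplicons from start and end populations read by 100-nucleotide paired-end sequencing. Darwinian fitness relative to wild type followed from the change in each genotype's frequency. Genotypes needed ≥ 100 starting reads, and estimates < 0.5 were set to 0.5.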
Take C4G C5U C49A G56A G63C: the yeast fitness was at most 0.5. Under C4G C27A C46U G58C A70C stands at most 0.5; under C4A U28C U47C, at most 0.5; under C4G C34G G56A U59A, at most 0.5. To C4G C27G belongs 0.816; to C4G G44A A45C G63A, at most 0.5. Under C4G G56C A70G stands at most 0.5; under C4G C24U A40U A42C A45U, at most 0.5.

As to C4G G58C C62U, the yeast fitness turned out to be 0.651.

Consider C4G C30G G41C A70U, for which the yeast fitness is at most 0.5. With C4A U54G, the yeast fitness was found to be 0.612.

Take C4G C62U: the yeast fitness was found to be 0.869.

Turning to C4G C27A U32G G39U G41C C66G, the yeast fitness is at most 0.5. To C4G C11G U64A belongs at most 0.5; to C4G C31G U32G, at most 0.5. Under C4G C27A A43U stands at most 0.5; under C4G A36U C46U, 0.59; under C4G A15C C66U, 0.539.

With C4G G6A U64A, the yeast fitness was 0.651. To C4G C30U A42U G50C G63C belongs at most 0.5. As for C4G C49G G56U U64C A65C A70C, the yeast fitness amounted to 0.635. In the case of C4G A15C U26G G41C U47C G68C, the yeast fitness was at most 0.5.

In the case of C4G C5U C11U A14G, the yeast fitness is at most 0.5. Under C4G G9A A70C stands 1.09; under C4G C29G A36C A37U A40C A45G G51A A70U, at most 0.5. With C4G C30G C33A C61G, the yeast fitness was at most 0.5. To C4A U32C U59G belongs at most 0.5; to C4G G23C C66A, at most 0.5; to C4G G6C G39C, 0.578. Under C4G G17C U59C stands 0.746; under C4G C34G G67A, at most 0.5; under C4G A20G C30G G58A, at most 0.5. As for C4G G17A G50A C55U G67C, the yeast fitness was at most 0.5. Under C4A U47A A70G stands 0.536. Under C4G C5G G39A C49A stands at most 0.5. Under C4A U32A A57G A65U stands at most 0.5. C4G A14C C49U: the yeast fitness is at most 0.5.

In the case of C4G C5U U16A C34A C66A, the yeast fitness is at most 0.5. Turning to C4G G18C A42U C46G, the yeast fitness was at most 0.5. For the variant C4G C31G A70C, the yeast fitness turned out to be 0.537. Under C4G G18A A57C stands at most 0.5; under C4A U32A G38C U47A, at most 0.5; under C4G G23A C55A C61A, 0.667. Under C4G G17A A36U stands 0.691; under C4G A21G C34U G44C C55G, at most 0.5; under C4G A21G C34G, at most 0.5. For C4G G9A G12C C29A G50C, the yeast fitness was at most 0.5. Under C4G G6A C22G C62U A70C stands at most 0.5. To C4G G48U C66U belongs at most 0.5. Under C4G G10C stands 0.659. As for C4G G17C A43C G51A, the yeast fitness is at most 0.5. To C4G A14C G51C belongs at most 0.5; to C4G G17A A69C, 0.525. Under C4G C5U A40G stands 0.526. Under C4G A40G G56C stands 0.537; under C4G C24U U32C C49A A57U C66U G68C, at most 0.5. Consider C4G C5A C24U C61U C66U A70C, for which the yeast fitness came out at 0.514.

With C4G C62U A69U, the yeast fitness came out at 0.672. Under C4G C11G U13A U59G C61G stands at most 0.5; under C4G A14U C24U C49G G63A, at most 0.5. Regarding C4G C5G C29U G39C, the yeast fitness is at most 0.5. Under C4G G6C G25A C29A C31A C33G stands 0.59; under C4G C31U A57U, 0.665; under C4G A20C C31U, 0.536. To C4G A36U C66G belongs at most 0.5. C4G C22G A43U A57C U59C: the yeast fitness was at most 0.5.

Consider C4G C5U C31G G41A A43C G51C, for which the yeast fitness turned out to be 0.606.

Consider C4G C30U C55U, for which the yeast fitness was at most 0.5.

C4A U28G G48A C49G G50U: the yeast fitness was at most 0.5. For C4G G17C C33G U47A, the yeast fitness is 0.689. For C4G G6A, the yeast fitness was 0.977.

In the case of C4G G18C A57C, the yeast fitness is at most 0.5. Under C4G C24U A43U stands 0.65; under C4G C30A C62G, at most 0.5; under C4G C5G U26G A45C C61U G67A, at most 0.5. To C4G G12U A14C C49U A65G belongs 0.513; to C4G A15U C33A G52C, 0.707; to C4G C34G A40G G68A, at most 0.5. For the variant C4G C30G U54A C55U, the yeast fitness is at most 0.5.

For C4G C11U U28G A45C U53A G63C, the yeast fitness came to 0.559. To C4G A14C G25C A45U A57U belongs 0.55; to C4G A20C C30A C31G C34A A37G C49A A57C, at most 0.5; to C4G G9C G41A U53C C55U U59A A70U, at most 0.5.

C4G C34U G63A: the yeast fitness is at most 0.5. For C4G A15U C55A, the yeast fitness is at most 0.5. Under C4G A15U C33A G52C C55G stands at most 0.5. To C4A U32C A40U A69U belongs at most 0.5. To C4G G18A A45C belongs at most 0.5. With C4G C55U C61A, the yeast fitness is at most 0.5. To C4G C33U belongs 0.708.

In the case of C4G A15U A40C C60A C61G A65C, the yeast fitness was at most 0.5. With C4G C24A C46U, the yeast fitness came out at 0.608. Under C4G C27U G41C U64A G67A stands at most 0.5; under C4G G25A C49U G50U G63C, at most 0.5; under C4G A20U C31G C62A, at most 0.5.

For the variant C4G C24A A42U U47A C60G, the yeast fitness was 0.62. To C4G C22G C24U G41A A57U C66A belongs at most 0.5. To C4G G25C A45C C46A belongs 0.619; to C4G A15C, 0.719. To C4G A15U belongs 0.824; to C4G C5U G51A U53C C62U, at most 0.5; to C4G C27G C34G G51A, at most 0.5.

For C4G A15U G56C, the yeast fitness is at most 0.5. To C4G C11A C30G G67A belongs at most 0.5; to C4G C11A U19C G23C U47C A70U, at most 0.5; to C4G C5U, 0.751.

Regarding C4G C22G G52C G68C, the yeast fitness was found to be 0.575. Under C4G G9C C34A A40C stands 0.538.

On to C4G G6A C11U G23A A43G, for which the yeast fitness was at most 0.5. Under C4G C30U A42U G50C C62A stands 0.511; under C4G C11A C29U C33U U54C, at most 0.5.

As to C4G C24U A40G, the yeast fitness is at most 0.5. To C4G G9A C49A C55U belongs at most 0.5; to C4G C30A A42C, at most 0.5. To C4G C5G C29A C34U A42U G50C G68C A69G belongs 0.58. To C4A U53A belongs 0.769; to C4G A20C A40G G52C, 0.6; to C4G C5U C11U, 0.505. As for C4G A37C G51A, the yeast fitness was found to be 0.628. Under C4G G17A C61U stands 0.56; under C4G A36G A45C C61U C62G, at most 0.5. Consider C4G G17A G25C C66U, for which the yeast fitness was at most 0.5. To C4G C27U G41C belongs at most 0.5. To C4G C5G C34G A57G A65G C66U belongs at most 0.5.

Regarding C4G G6A G23A A43G G48C, the yeast fitness is at most 0.5. To C4G A57G C61U belongs 0.629.

On to C4G A14C C24G U53C C62G, for which the yeast fitness was at most 0.5.

Turning to C4G A14C G25C A45U, the yeast fitness is at most 0.5.

For C4A U32C G48C C55U, the yeast fitness is at most 0.5. With C4G A20U C31G G51A, the yeast fitness was at most 0.5. For C4G A14U A21C, the yeast fitness is 0.764. To C4G A14G A37U G38A belongs at most 0.5; to C4G G9A G50C, 0.642; to C4G A40G A45G, at most 0.5. Under C4G G18C A45G C62A A69C stands at most 0.5; under C4G C5G C29A C34U A42U G50C, 0.531; under C4G G6C C34G A42G G63C, at most 0.5. To C4G G39C belongs 0.747. On to C4G A57U A70U, for which the yeast fitness was determined as 0.869. To C4G C31G C55U belongs 0.516. Under C4G A21U G41C U53C A65C stands 0.535; under C4G A14G G38A G56C A70G, at most 0.5; under C4G C66A, 0.61. On to C4G C5G A14G A43G, for which the yeast fitness is at most 0.5. To C4G A65C A69C belongs at most 0.5; to C4G C34G A43U A70C, at most 0.5. To C4G C5G A43G G63A belongs at most 0.5; to C4G G38A C55U C60G, at most 0.5; to C4G A14C G48C, 0.579. As to C4G C11G C55U G63A, the yeast fitness is at most 0.5. For C4G A14C C24U C49U, the yeast fitness was at most 0.5. To C4G A69C belongs 0.878. As for C4G C49U C66U, the yeast fitness was determined as 0.681. To C4G C27A C46U belongs 0.539. To C4G G9C C46A U59A U64A belongs at most 0.5; to C4G G25A A45G, at most 0.5; to C4G C5U G58A A70C, at most 0.5. To C4G C22G C24U C29U C30G belongs at most 0.5. For the variant C4G A20C U54G, the yeast fitness was found to be 0.529. C4G A21G C27A G38C: the yeast fitness was at most 0.5. To C4G A14U U32C A45U C49G U64C belongs at most 0.5; to C4G A21U U28A C30G, at most 0.5.

With C4G C5U C27G C34A, the yeast fitness was at most 0.5. For the variant C4G G17A A43U C60A, the yeast fitness was at most 0.5. With C4G C5A C27A C34A A42U, the yeast fitness was at most 0.5.

With C4G G10A U13A U26G C27G C29U C33U U53C C61U, the yeast fitness was at most 0.5. As to C4A U32C, the yeast fitness amounted to 0.912.
